In the library only some 2.2% were active in any assay of this set; here they are far more common.
AI-2 QS modul = modulators of Vibrio harveyi AI-2 quorum sensing system. Vibrio harveyi JMH597 AI-2 luminescence/OD600 ratio, 9 h; hits give low values; strain lacks LuxN and CqsS sensors; 0 = neutral-control median. activity change, % at 7.5 µM. hit rate 0.4% among 300,000; in the data active = activity change below about -75%, passing the limit was not always enough;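 note: luminescence divided by OD600 gain over 9 h not by final OD600 alone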
T cruzi repl = T. cruzi replication inhibition. T. cruzi beta-gal in NIH3T3, luminescence, 90 h. hit rate 1.4% among 300,000. AID 1885. inhibition, % (no concentration beside the values);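 active = mean inhibition across valid replicates above about 55%, limit read from the data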;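 note: signal also drops with host cell toxicity which is not excluded here; 0% = plate median of DMSO wells and 100% = zero luminescence signal; higher percent means less beta-gal luminescence so fewer parasites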
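compound dosing = single 50 nL compound addition per well in DMSO | material = NIH/3T3 host cells with β-galactosidase reporter T. cruzi | input = 5,000 host fibroblasts per well | timing = ≥90 h infection period, 3 h prior cell attachment | read-out basis = percent inhibition of parasite-derived β-gal signal | detection = GalScreen β-gal luminescence, detergent lysis, 60 min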
HDAC3 inh = inhibitors of human histone deacetylase 3; O15379; AID 2718; inhibition, % at 8.3 µM; recombinant HDAC3, fluorogenic peptide/trypsin coupled, fluorescence; hit rate 0.15% among 320,000; in the data active = inhibition above about 26%, passing the limit was not always enough
Target sequence (O15379 whole entry, looked up): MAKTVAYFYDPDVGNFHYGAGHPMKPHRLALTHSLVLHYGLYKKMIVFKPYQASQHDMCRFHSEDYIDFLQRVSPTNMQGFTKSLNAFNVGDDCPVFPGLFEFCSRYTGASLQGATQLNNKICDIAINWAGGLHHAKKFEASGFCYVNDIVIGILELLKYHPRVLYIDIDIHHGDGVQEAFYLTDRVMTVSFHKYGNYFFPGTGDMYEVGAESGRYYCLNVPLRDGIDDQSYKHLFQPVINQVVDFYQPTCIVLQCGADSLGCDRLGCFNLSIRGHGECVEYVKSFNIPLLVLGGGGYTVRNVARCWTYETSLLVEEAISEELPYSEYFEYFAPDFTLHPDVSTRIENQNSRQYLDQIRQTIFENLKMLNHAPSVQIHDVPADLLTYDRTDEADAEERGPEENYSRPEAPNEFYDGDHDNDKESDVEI
Efflux pump inh = blocks antifungal efflux pumps in multiplex yeast assay | hit rate 0.44% among 330,000 | inhibition, % at 10 µM | AID 485275 | S. cerevisiae Candida pump triplex, Nile Red efflux;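 active = plate passing quality check with inhibition over a set limit, or well fluorescence over plate mean plus 4 SD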;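 note: Nile Red retained in pooled yeast measured as flow cytometry median fluorescence; 0% = buffer negative control and 100% = Enniatin B positive control; higher means more Nile Red kept so more efflux inhibition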
PolyA inh = blocks polyadenylation in yeast reporter cells. S. cerevisiae SKY197-pL101 polyadenylation reporter, beta-gal luminescence; efflux-impaired pdr1/pdr3 knockout yeast; score 100 = 6 SD above DMSO. activity score, % at 12 µM. hit rate 0.02% among 300,000. AID 1875;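 active = lowest replicate activity score at least 50, where 100 means six control SD above control mean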;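 note: yeast exposed to compound for 9 h at 30 °C; higher score means more reporter readthrough which indicates perturbed polyadenylation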
An asterisk follows results filed as active; ? = inconclusive; . = not tested or not shown; ! = a repeat was not active.

SMILES | AI-2 QS modul | T cruzi repl | HDAC3 inh | Efflux pump inh | PolyA inh
N#Cc1cnc2ncnn2c1-c1ccccc1 | 20.4 | -5.7 | 2.0 | 0.1 | 17.2
C#CCOCCOCCOCCNc1nc(N2CCN(C(=O)CCCCCCCCCCNC(=O)[C@H](CCCCN)n3cc(CCO)nn3)CC2)nc(N2CCN(C(=O)CCCCCCCCCCNC(=O)[C@H](CCCN=C(N)N)n3cc(C[C@@H](C)CC)nn3)CC2)n1 | . | . | 28.9* | 0.5 | .
NC(=O)c1[nH]cnc1N | 27.8 | 57.9*! | 5.1 | 0.0 | -6.3
Cc1c(CN2CCC(CO)(Cc3cccc(C(F)(F)F)c3)CC2)c2ccccc2n1C | 29.5 | 56.2* | 0.1 | -0.1 | 12.2
CCN(CC)P(=O)(Nc1ccccc1Br)c1ccc(N(C)C)cc1NC(=O)c1ccco1 (stereo not drawn) | 12.6 | 56.7* | ? | 0.0 | -9.4
Cc1ccc(CNC(=O)CCC2CCCN(Cc3cccc4c3OCO4)C2)o1 (stereo not drawn) | 7.7 | 51.9 | -12.7 | 0.0 | 1.8
COc1ccc2c(c1)C(C)=CC(C)(C)N2S(=O)(=O)c1ccc(Br)cc1 | 15.5 | 67.1* | -1.5 | 0.0 | -30.5
CCOC(=O)c1c(NC(=O)CSc2nc3cc(Cl)ccc3c(=O)n2Cc2ccco2)sc(C(=O)N(C)C)c1C | 22.9 | 61.0* | 19.4 | -0.4 | 21.6
CCN(C(=O)c1cc2c(=O)[nH]c3ccc(C)cc3c2s1)c1ccccc1C | 13.5 | 56.0* | -6.4 | 0.1 | -4.4
CCOC(=O)c1ccc(NC(=O)Cn2nc(C)c3ccccc3c2=O)cc1 | -96.7* | 6.5 | -4.7 | 0.0 | 15.1
CCOC(=O)N1CCC(=NNC(=O)Cn2ccc(C(F)(F)F)n2)CC1 | 17.2 | -2.5 | -1.7 | -0.1 | 12.7
CCc1occc(=O)c1Oc1cc(NN2CCCCC2)c([N+](=O)[O-])cc1[N+](=O)[O-] | 9.5 | -6.5 | 7.5 | 0.1 | -11.7
Cc1oc(-c2cc(F)cc(F)c2)nc1CN1CCN(C(=O)c2ccco2)CC1 | 22.1 | -3.1 | -0.6 | 0.1 | -18.4
CCOC(=O)c1ccc(-n2ccnc2)c(NC(=O)c2cccc(Br)c2)c1 | 20.5 | 62.6* | -4.0 | -0.2 | 14.1
Nc1c(C(O)(C(F)(F)F)C(F)(F)F)cc(C(O)(C(F)(F)F)C(F)(F)F)c2ccccc12 | 4.0 | 26.3 | 32.6* | 0.0 | -38.4
CC[C@@]1(c2ccccc2)C(=O)N(C(=O)OC)N1C(=O)OC | 12.0 | 7.1 | 9.2 | -0.1 | -8.2
COc1ccc(SCCC(=O)NCc2ccncc2)cc1 | 9.7 | . | 1.7 | -0.1 | 1.7
CC(=O)NS(=O)(=O)c1ccc(NC(=O)c2ccc(Cl)cc2[N+](=O)[O-])cc1 | 22.5 | -15.5 | -0.2 | 0.0 | -4.8
CC(=O)c1ccc(NC(=O)c2cc(Cl)sc2Cl)cc1 | 7.8 | -9.4 | 13.6 | 0.1 | -37.2
COc1cc(NC(=S)NCCC(c2ccccc2)c2ccccc2)cc(OC)c1 | 11.1 | 61.6* | 3.5 | 0.2 | 3.6
CCn1c(SCC(=O)OC(C)C)nnc1-c1ccccc1OC | 31.6 | 0.6 | -2.2 | 0.1 | 0.0
O=C1CC(c2ccc(F)cc2)Sc2nc(C34CC5CC(CC(C5)C3)C4)nn21 (stereo not drawn) | 19.8 | -11.1 | 3.7 | 0.2 | -0.3
CCN(CC)c1ccc(N=Cc2cc(Br)ccc2O)cc1 | 20.1 | 61.1* | -7.5 | -0.1 | 28.4
COC(=O)c1ccc(NC(=O)c2ccc3c(c2)NC(=O)C2CCCN32)cc1 (stereo not drawn) | . | . | -1.5 | -0.1 | .
Cn1nnnc1SCC(=O)c1ccc2c(c1)OCCO2 | 18.2 | -2.0 | 2.9 | 0.0 | -10.3
SMILES | AI-2 QS modul | T cruzi repl | HDAC3 inh | Efflux pump inh | PolyA inh
CCCc1nc2ccccc2c(=O)n1-c1ccc(C(=O)OCC)cc1 | 18.5 | 7.8 | 1.3 | 0.0 | -0.2
COCCN(C(=O)CSc1cc(C)c2ccccc2n1)c1c(N)n(CC(C)C)c(=O)[nH]c1=O | . | . | -1.5 | -0.1 | .
NNc1nc(-c2ccccc2)cs1 | 36.1 | 63.3* | . | -0.1 | 14.1
COc1cc(SC)ccc1C(=O)N1CCN(Cc2ccc3c(c2)OCO3)CC1 | 5.7 | 4.0 | 3.4 | 0.0 | 1.7
COc1ccc(C(=O)NCCCn2cccn2)cc1OC1CCN(C(C)=O)CC1 | 9.4 | 2.7 | . | . | -3.2
O=C(Nc1nc(-c2ccccn2)cs1)c1cc2ccccc2o1 | ? | 76.9* | -2.9 | -0.2 | 7.8
O=C1N(c2ccccc2)C[C@@H]2C[C@@H](c3cc4ccccc4o3)N3CCC[C@@]123 | 15.1 | 55.6* | . | . | -5.5
O=C(NC1CCN(Cc2ccccc2)CC1)c1ccc2c(c1)[nH]c(=O)n2Cc1ccc(F)cc1 | 17.6 | 58.1* | -0.6 | 0.2 | -10.1
Cc1cccc2c(N=O)c(O)[nH]c12 | -1.9 | 4.1 | 2.7 | 0.3 | -5.9
CCOc1ccc2c(c1)C(C)=CC(C)(C)N2S(=O)(=O)c1ccc(NC(C)=O)cc1 | 33.2 | 55.2* | -8.7 | 0.2 | 2.1
CCOc1ccc2oc(=O)cc(CN3CCN(Cc4ccccc4)CC3)c2c1 | -7.4 | 58.5* | -4.1 | -0.2 | -4.0
Cc1ccc(NC(=O)Cn2cc(C=O)c3ccccc32)cc1 | -1.8 | -14.3 | -0.8 | 0.1 | -17.4
Cc1[nH]c2ccccc2c1CN1CCN(c2ccccn2)CC1 | 13.7 | 78.4* | -1.9 | 0.2 | 0.7
O=C(CNC(=O)c1ccc(N2CCCC2=O)cc1)Nc1ccc(F)c(F)c1F | . | . | -4.8 | -0.1 | .
O=C(Nc1nc2ccccc2s1)c1ccc(N2CCCCC2)c([N+](=O)[O-])c1 | 31.6 | ? | 4.4 | -0.2 | 10.4
O=C(Oc1ccc(N2C(=O)CCC2=O)cc1)c1ccco1 | 19.2 | -6.9 | 8.5 | 0.1 | -17.2
O=C(c1ccc2c(c1)OCO2)C1CCCN(Cc2cccn2-c2cccnc2)C1 (stereo not drawn) | 14.6 | 57.9* | -0.8 | 0.0 | 2.0
CCN(CC)Cc1cc2[nH]c3c4ccc(Cl)cc4ncc3c2cc1OC | -6.5 | 61.8* | . | . | 2.8
COc1ccc(F)c(CN2CCC(n3nccc3NC(=O)CCCc3ccccc3)CC2)c1 | -95.2* | -5.9 | 1.6 | 0.0 | 6.2
CCOC(=O)c1c(NC(=O)COC(=O)Cc2ccccc2[N+](=O)[O-])sc(C(=O)N(C)C)c1C | 8.5 | 16.4 | 2.2 | 0.1 | 5.1
C=CC[C@@H](CC(=O)N[C@@H](CO)Cc1ccccc1)C(=O)N[C@@H](COC(=O)[C@H](CC=C)CC(=O)OC(C)(C)C)Cc1c[nH]c2ccccc12 | . | . | 39.4* | 0.0 | .
CC(C)(CO)CNC1CCCN(C2Cc3ccccc3C2)C1 (stereo not drawn) | 17.7 | 66.3* | 2.5 | 0.0 | 3.3
COc1cccc(CN2CCN(Cc3c(C)nn(C(C)C)c3C)CC2CCO)c1 (stereo not drawn) | 22.8 | 71.3* | -4.3 | -0.1 | 3.5
Cc1nn(CC(=O)Nc2ccc3c(c2)oc2ccccc23)c(=O)c2ccccc12 | -39.4 | 22.8 | 0.7 | 0.1 | -8.1

Screens deposited in PubChem by several laboratories.
